The values that follow come from ChEMBL document CHEMBL1152539, “Synthesis and evaluation of bioactive naphthoquinones from the Brazilian medicinal plant, Tabebuia avellanedae” (Bioorg Med Chem, 2009).

The term MIC denotes the smallest concentration in the dilution series that meets the test's criterion for growth inhibition.

The test system of one data set is Candida albicans. The data set can be described thus: Antimicrobial activity against Candida albicans NBRC1060 after 3-5 days by broth dilution method. The following applies: NBRC1060, 3-5 days. In general terms: In broth dilution the organism is exposed to a series of concentrations in liquid medium.
The test system of the next data set is Penicillium expansum. The experiment in a line: Antimicrobial activity against Penicillium expansum NBRC8800 after 3-5 days by broth dilution method. The following applies: NBRC8800, 3-5 days.
In the next data set the test system is Naganishia albida. The data set can be described thus: Antimicrobial activity against Cryptococcus albidus NBRC0378 after 3-5 days by broth dilution method. As to conditions: NBRC0378, 3-5 days.
Another data set deals with Aspergillus fumigatus. The experiment in a line: Antimicrobial activity against Aspergillus fumigatus NBRC4400 after 24 hrs by broth dilution method. As to conditions: NBRC4400, 24 h. It counts as functional.
A further data set deals with Paecilomyces variotii. The data set can be described thus: Antimicrobial activity against Paecilomyces variotii NBRC4855 after 24 hrs by broth dilution method. The class given is functional. As to conditions: NBRC4855, 24 h.
A further data set has as its system Saccharomyces cerevisiae. The data set can be described thus: Antimicrobial activity against Saccharomyces cerevisiae NBRC10114 after 3-5 days by broth dilution method. The following applies: NBRC10114, 3-5 days.
A short description of data set [1]: Inhibition of 12-O-tetradecanoylphorbol-13-acetate-induced EBV-early antigen activation in human Raji cells after 48 hrs by immunofluorescence technique. It counts as cell-based, human gammaherpesvirus 4. A digest of the protocol: (§1)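 Raji cells were incubated for 48 h at 37 °C in medium with n-butyric acid (4 mM), TPA (32 pmol) and graded amounts of test compound. Smears were stained for EBV-EA by indirect immunofluorescence, and positive cells were counted among at least 500 cells. Assays were run in triplicate. Activity was expressed relative to the n-butyric acid plus TPA control, set as 100%.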

Data set [2] deals with Raji. The experiment in a line: Inhibition of 12-O-tetradecanoylphorbol-13-acetate-induced EBV-early antigen activation in human Raji cells assessed as EA induction at 100 molar ratio after 48 hrs by immunofluorescence technique relative to 12-O-tetradecanoylphorbol-13-acetate. Set-up: scale not given: the % may be the effect or the level left. The class given is cell-based. The following applies: human gammaherpesvirus 4. A digest of the protocol:
as §1

Data set [3] concerns Raji. The experiment in a line: Inhibition of 12-O-tetradecanoylphorbol-13-acetate-induced EBV-early antigen activation in human Raji cells assessed as EA induction at 1000 molar ratio after 48 hrs by immunofluorescence technique relative to 12-O-tetradecanoylphorbol-13-acetate. It counts as cell-based. The following applies: human gammaherpesvirus 4. A digest of the protocol:
as §1

Data set [4] deals with Raji. The data set can be described thus: Inhibition of 12-O-tetradecanoylphorbol-13-acetate-induced EBV-early antigen activation in human Raji cells assessed as EA induction at 10 molar ratio after 48 hrs by immunofluorescence technique relative to 12-O-tetradecanoylphorbol-13-acetate. The arrangement: scale not given: the % may be the effect or the level left. As to conditions: human gammaherpesvirus 4. It counts as cell-based. A digest of the protocol:
as §1

A short description of data set [5]: Cytotoxicity against human Raji cells assessed as cell viability at 1000 molar ratio after 48 hrs by trypan blue staining. The class given is cell-based. As to conditions: read-out: Activity. A digest of the protocol: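 Raji cells were exposed for 48 h at 37 °C to n-butyric acid (4 mM), TPA (32 pmol) and test compound, as in the EBV-EA induction setup. Viability of the treated cells was then measured by trypan blue staining.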

Data set [6] deals with Raji. The experiment in a line: Inhibition of 12-O-tetradecanoylphorbol-13-acetate-induced EBV-early antigen activation in human Raji cells assessed as EA induction at 500 molar ratio after 48 hrs by immunofluorescence technique relative to 12-O-tetradecanoylphorbol-13-acetate. As to conditions: human gammaherpesvirus 4. The arrangement: scale not given: the % may be the effect or the level left. It counts as cell-based. A digest of the protocol:
as §1

Another data set relates to MCF7. The experiment in a line: Antiproliferative activity against human MCF7 cells after 72 hrs by trypan blue exclusion assay. It counts as functional, cell-based. As to conditions: MCF7, 72 h. A digest of the protocol:
(§2)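 Cells were kept in DMEM with 10% fetal serum and exposed to four concentrations of compound for 72 h at 37 °C in humidified 5% CO₂. They were then stained with 0.25% trypan blue for 20 min, and viable cells were counted by light microscopy. IC₅₀ was derived from separate experiments run in triplicate.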

A further data set deals with PC-3. The experiment in a line: Antiproliferative activity against human PC3 cells after 72 hrs by trypan blue exclusion assay. The class given is functional, cell-based. As to conditions: PC-3, 72 h. A digest of the protocol:
as §2

In a further data set the test system is A549. The experiment in a line: Antiproliferative activity against human A549 cells after 72 hrs by trypan blue exclusion assay. The class given is functional, cell-based. As to conditions: A549, 72 h. A digest of the protocol: as §2

In brackets after ≈: the same amount, converted by molar mass.

For `C[C@@H]1[C@H](O)[C@@H](C)/C=C/C=C/C=C/C=C/C=C/C=C/C=C/[C@H](O[C@@H]2O[C@H](C)[C@@H](O)[C@H](N)[C@@H]2O)C[C@@H]2O[C@](O)(C[C@@H](O)C[C@@H](O)[C@H](O)CC[C@@H](O)C[C@@H](O)CC(=O)O[C@H]1C)C[C@H](O)[C@H]2C(=O)O` [AMPHOTERICIN B], the MIC is 1.56 µg/mL (≈ 1.69 µM) against Candida albicans; 1.56 µg/mL (≈ 1.69 µM) with Penicillium expansum; 1.56 µg/mL (≈ 1.69 µM) against Naganishia albida; 1.56 µg/mL (≈ 1.69 µM) against Aspergillus fumigatus; 0.78 µg/mL (≈ 0.844 µM) in the data set on Paecilomyces variotii; 0.78 µg/mL (≈ 0.844 µM) with Saccharomyces cerevisiae.

In turn, `CC(O)c1cc2c(o1)C(=O)c1c(O)cccc1C2=O` (racemic) gave an IC50 in [1] of 306 mol ratio/32 pmol TPA. Moreover, the results for the Activity in the data set with Raji [2], in the data set with Raji [4] and in the data set on Raji [6] were 59%, 84.6% and 28.4%, respectively. Moreover, in the data set on Raji [3], the EA induction relative to TPA control stood at 8.9%. The viability at 48 h, 1000 molar ratio in [5] amounted to 60%.

In the case of `COc1cc(/C=C/C(=O)CC(=O)/C=C/c2ccc(O)c(OC)c2)ccc1O` [CURCUMIN], the IC50 in data set [1] was 345 mol ratio/32 pmol TPA. For the same compound, the results for the Activity in the data set with Raji [2], in the data set on Raji [4] and in the data set on Raji [6] were 74.5%, 95.8% and 40.3%, respectively. The EA induction relative to TPA control in the data set on Raji [3] worked out at 8.9%.

With `CC1(C)CCC2=C(O1)c1ccccc1C(=O)C2=O` [LAPACHONE], the IC50 stood at 210 mol ratio/32 pmol TPA in [1], 9.96 µM in the data set with MCF7, 1.13 µM in the data set on PC-3 and 4.21 µM in the data set on A549. The results for the Activity with Raji [2], in the data set on Raji [4] and with Raji [6] were 50.4%, 73.1% and 21.7%, respectively. For the same compound, the EA induction relative to TPA control with Raji [3] amounted to 4.7%. Also, in [5], the viability at 48 h, 1000 molar ratio was 50%.
